Laboratory results as given in ChEMBL document CHEMBL1124186, “Synthesis and evaluation of tylosin-related macrolides modified at the aldehyde function: a new series of orally effective antibiotics” (1988).
≈ marks a conversion by molar mass, not a printed value.

Experiments:
[1] = test system: Streptococcus; assay: In vitro antimicrobial activity against aerobic bacteria Streptococcus C 24; assay type: functional
[2] = test system: Staphylococcus epidermidis; assay: In vitro antimicrobial activity against Staphylococcus epidermidis EPI1; assay type: functional
[3] = test system: Staphylococcus epidermidis; assay: In vitro antimicrobial activity against aerobic bacteria Streptococcus epi 222; assay type: functional
[4] = test system: Streptococcus pneumoniae; assay: In vitro antimicrobial activity against aerobic bacteria Streptococcus pneumoniae B1-438; assay type: functional, streptococcus pneum
[5] = test system: Mus musculus; assay: Peripheral plasma levels in mice after oral administration of 50 mg/kg dose for 0.25 hr; assay type: functional, organism-based; design: dose 50 mg/kg
In short: (§1)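 Mice were given the compound orally and sampled for peripheral plasma at each time point. Plasma was assayed microbiologically against Micrococcus luteus seeded in Antibiotic Medium 1. Inhibition zone sizes were read, and concentrations were calculated from each compound's own standard curve. Each value is the mean of five mice per time point.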

[6] = test system: Rattus norvegicus; assay: Peripheral plasma levels in rats after oral administration of 100 mg/kg dose for 1 hr; assay type: functional, organism-based; design: dose 100 mg/kg
In short: (§2)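 Rats received 100 mg/kg orally and were sampled for peripheral plasma. Concentrations were measured by Micrococcus luteus agar-diffusion microbiological assay in Antibiotic Medium 1, with zone sizes converted using the standard curve for the appropriate compound. Each value is the average of three rats per time point.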

[7] = test system: Staphylococcus aureus; assay: In vitro antimicrobial activity against aerobic bacteria Staphylococcus aureus V41; assay type: functional
[8] = test system: Mus musculus; assay: Peripheral plasma levels in mice after oral administration of 100 mg/kg dose for 0.25 hr; assay type: functional, organism-based; design: dose 100 mg/kg; in short: as §1
[9] = test system: Streptococcus sanguinis; assay: In vitro antimicrobial activity against aerobic bacteria Streptococcus sanguis MX132; assay type: functional
[10] = test system: Rattus norvegicus; assay: Peripheral plasma levels in rats after oral administration of 100 mg/kg dose for 4 hr; assay type: functional, organism-based; design: dose 100 mg/kg; in short: as §2
[11] = test system: Staphylococcus aureus; assay: In vitro antimicrobial activity against aerobic bacteria Staphylococcus aureus V135; assay type: functional
[12] = test system: Staphylococcus aureus; assay: In vitro antimicrobial activity against aerobic bacteria Staphylococcus aureus V140,; assay type: functional
[13] = test system: Streptococcus; assay: In vitro antimicrobial activity against aerobic bacteria Streptococcus B 5; assay type: functional
[14] = test system: Mus musculus; assay: Peripheral plasma levels in mice after oral administration of 50 mg/kg dose for 2 hr; assay type: functional, organism-based; design: dose 50 mg/kg; in short: as §1
[15] = test system: Enterococcus faecium; assay: In vitro antimicrobial activity against Streptococcus faecium X66; assay type: functional, streptococcus fae-cium
[16] = test system: Staphylococcus aureus; assay: In vitro antimicrobial activity against aerobic bacteria Staphylococcus aureus 513E; assay type: functional
[17] = test system: Streptococcus pyogenes; assay: In vivo effective dose xperimental infections in rodent caused by Streptococcus pyogenes C203 when administered sc; assay type: functional
[18] = test system: Mus musculus; assay: Peripheral plasma levels in mice after oral administration of 50 mg/kg dose for 1 hr; assay type: functional, organism-based; design: dose 50 mg/kg; in short: as §1
[19] = test system: Rattus norvegicus; assay: Peripheral plasma levels in rats after oral administration of 100 mg/kg dose for 2 hr; assay type: functional, organism-based; design: dose 100 mg/kg; in short: as §2
[20] = test system: Rattus norvegicus; assay: Peripheral plasma levels in rats after oral administration of 100 mg/kg dose for 0.5 hr; assay type: functional, organism-based; design: dose 100 mg/kg; in short: as §2
[21] = test system: Haemophilus influenzae; assay: In vitro antimicrobial activity against aerobic bacteria Haemophilus influenzae 76; assay type: functional
[22] = test system: Streptococcus; assay: In vitro antimicrobial activity against aerobic bacteria Streptococcus B 14; assay type: functional
[23] = test system: Mus musculus; assay: Peripheral plasma levels in mice after oral administration of 100 mg/kg dose for 2 hr; assay type: functional, organism-based; design: dose 100 mg/kg; in short: as §1
[24] = test system: Streptococcus; assay: In vitro antimicrobial activity against aerobic bacteria Streptococcus D 8043; assay type: functional
[25] = test system: Mus musculus; assay: Peripheral plasma levels in mice after oral administration of 50 mg/kg dose for 0.5 hr; assay type: functional, organism-based; design: dose 50 mg/kg; in short: as §1
[26] = test system: Staphylococcus aureus; assay: In vitro antimicrobial activity against aerobic bacteria Staphylococcus aureus X400; assay type: functional
[27] = test system: Staphylococcus aureus; assay: In vitro antimicrobial activity against Staphylococcus aureus X1; assay type: functional
[28] = test system: Mus musculus; assay: Peripheral plasma levels in mice after oral administration of 100 mg/kg dose for 4 hr; assay type: functional, organism-based; design: dose 100 mg/kg; in short: as §1
[29] = test system: Streptococcus; assay: In vitro antimicrobial activity against aerobic bacteria Streptococcus G Kruder; assay type: functional; conditions: Streptococcus; read-out: MIC
[30] = test system: Mus musculus; assay: Peripheral plasma levels in mice after oral administration of 100 mg/kg dose for 0.5 hr; assay type: functional, organism-based; design: dose 100 mg/kg; in short: as §1
[31] = test system: Haemophilus influenzae; assay: In vitro antimicrobial activity against Haemophilus influenzae.; assay type: functional
[32] = test system: Streptococcus pyogenes; assay: In vitro antimicrobial activity against Streptococcus pyogenes C203; assay type: functional
[33] = test system: Streptococcus; assay: In vitro antimicrobial activity against aerobic bacteria Streptococcus D 2041; assay type: functional
[34] = test system: Streptococcus; assay: In vitro antimicrobial activity against aerobic bacteria Streptococcus D 9960; assay type: functional
[35] = test system: Haemophilus influenzae; assay: In vitro antimicrobial activity against aerobic bacteria Haemophilus influenzae MX366,; assay type: functional
[36] = test system: Streptococcus viridans; assay: In vitro antimicrobial activity against aerobic bacteria Streptococcus viridans 9943; assay type: functional
[37] = test system: Streptococcus; assay: In vitro antimicrobial activity against aerobic bacteria Streptococcus B 8; assay type: functional
[38] = test system: Rattus norvegicus; assay: Peripheral plasma levels in rats after oral administration of 100 mg/kg dose for 0.25 hr; assay type: functional, organism-based; design: dose 100 mg/kg; in short: as §2
[39] = test system: Staphylococcus epidermidis; assay: In vitro antimicrobial activity against aerobic bacteria Streptococcus epi 270; assay type: functional
[40] = test system: Mus musculus; assay: Peripheral plasma levels in mice after oral administration of 100 mg/kg dose for 1 hr; assay type: functional, organism-based; design: dose 100 mg/kg; in short: as §1
[41] = test system: Streptococcus pyogenes; assay: Activity against Streptococcus pyogenes C203 when administered sc; assay type: functional
In short: (§3)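 Mouse protection test: infected mice were dosed twice, at 1 and 5 h postinfection, either subcutaneously or orally. […] The result is expressed as ED50 in mg/kg × 2.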

[42] = test system: Streptococcus pyogenes; assay: Anti microbial activity against Streptococcus pyogenes; assay type: functional
[43] = test system: Streptococcus pyogenes; assay: In vivo effective dose against experimental infections in rodent caused by Streptococcus pyogenes C203 when administered sc; assay type: functional
[44] = test system: Streptococcus pyogenes; assay: In vivo effective dose against experimental infections in rodent caused by Streptococcus pyogenes C203 when administered orally; assay type: functional; conditions: po
[45] = test system: Streptococcus pneumoniae; assay: In vitro antimicrobial activity against Streptococcus pneumoniae; assay type: functional
[46] = test system: Streptococcus pyogenes; assay: Activity against Streptococcus pyogenes C203 when administered orally; assay type: functional; conditions: po; in short: as §3

SMILES: CC[C@H]1OC(=O)C[C@@H](O)[C@H](C)[C@@H](O[C@@H]2O[C@H](C)[C@@H](O[C@H]3C[C@@](C)(O)[C@@H](O)[C@H](C)O3)[C@H](N(C)C)[C@H]2O)[C@@H](CCOc2ccccc2)C[C@@H](C)C(=O)/C=C/C(C)=C/[C@@H]1CO[C@@H]1O[C@H](C)[C@@H](O)[C@@H](OC)[C@H]1OC
- MIC [1]: 1 µg/mL (≈ 1.01 µM)
- MIC [2]: 1 µg/mL (≈ 1.01 µM)
- MIC [3]: 1 µg/mL (≈ 1.01 µM)
- MIC [4]: > 128 µg/mL
- Concentration [5]: 1.6 µg/mL
- Concentration [6]: 2 µg/mL
- MIC [7]: 1 µg/mL (≈ 1.01 µM)
- Concentration [8]: 7.9 µg/mL
- MIC [9]: 8 µg/mL (≈ 8.05 µM)
- Concentration [10]: 2.6 µg/mL
- MIC [11]: 1 µg/mL (≈ 1.01 µM)
- MIC [12]: 2 µg/mL (≈ 2.01 µM)
- MIC [13]: 128 µg/mL (≈ 129 µM)
- Concentration [14]: 1.2 µg/mL
- MIC [15]: 128 µg/mL (≈ 129 µM)
- MIC [16]: 1 µg/mL (≈ 1.01 µM)
- ED50 [17]: > 6.3 mg/kg
- Concentration [18]: 2.3 µg/mL
- Concentration [19]: 2.7 µg/mL
- Concentration [20]: 0.6 µg/mL
- MIC [21]: > 128 µg/mL
- MIC [22]: 128 µg/mL (≈ 129 µM)
- Concentration [23]: 4 µg/mL
- MIC [24]: 128 µg/mL (≈ 129 µM)
- Concentration [25]: 2 µg/mL
- MIC [26]: 2 µg/mL (≈ 2.01 µM)
- MIC [27]: 1 µg/mL (≈ 1.01 µM)
- Concentration [28]: 3.5 µg/mL
- MIC [29]: > 128 µg/mL
- Concentration [30]: 7.4 µg/mL
- MIC [31]: > 128 µg/mL
- MIC [32]: 2 µg/mL (≈ 2.01 µM)
- MIC [33]: > 128 µg/mL
- MIC [34]: 128 µg/mL (≈ 129 µM)
- MIC [35]: 128 µg/mL (≈ 129 µM)
- MIC [36]: > 128 µg/mL
- MIC [37]: 128 µg/mL (≈ 129 µM)
- Concentration [38]: 0.2 µg/mL
- MIC [39]: > 128 µg/mL
- Concentration [40]: 6 µg/mL

SMILES: CC[C@H]1OC(=O)C[C@@H](O)[C@H](C)[C@@H](O[C@@H]2O[C@H](C)[C@@H](O[C@H]3C[C@@](C)(O)[C@@H](O)[C@H](C)O3)[C@H](N(C)C)[C@H]2O)[C@@H](C)C[C@@H](C)C(=O)/C=C/C(C)=C/[C@@H]1CO[C@@H]1O[C@H](C)[C@@H](O)[C@@H](OC)[C@H]1OC [DEFORMYLTYLOSIN]
- MIC [2]: 1 µg/mL (≈ 1.13 µM)
- ED50 [41]: 2 mg/kg
- MIC [42]: 1 µg/mL (≈ 1.13 µM)
- ED50 [43]: 2 mg/kg
- ED50 [44]: 12 mg/kg
- MIC [45]: 32 µg/mL (≈ 36 µM)
- MIC [27]: 0.5 µg/mL (≈ 0.563 µM)
- MIC [31]: 128 µg/mL (≈ 144 µM)
- MIC [32]: 1 µg/mL (≈ 1.13 µM)
- ED50 [46]: 12 mg/kg
